Data reported in ChEMBL document CHEMBL2062435, “Synthesis and in vitro antibacterial activity of gemifloxacin derivatives containing a substituted benzyloxime moiety” (2012).

How the values were obtained:
Format in all cases: functional
Staphylococcus aureus [1] = assay: Antimicrobial activity against extended spectrum beta-lactamases-producing methicillin-sensitive Staphylococcus aureus 10-13 after 18-24 hrs by two-fold serial dilution method
Summary of the method: (§1)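 Agar-medium twofold serial dilution against Gram-positive and Gram-negative strains; MIC taken as the lowest compound concentration giving complete inhibition of bacterial growth after incubation at 35 °C for 18-24 h.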

Enterococcus faecalis [2] = assay: Antimicrobial activity against Enterococcus faecalis 10-6 after 18-24 hrs by two-fold serial dilution method; summary of the method: as §1
[3] = system: Staphylococcus epidermidis; assay: Antimicrobial activity against extended spectrum beta-lactamases-producing methicillin-resistant Staphylococcus epidermidis 10-13 after 18-24 hrs by two-fold serial dilution method
Summary of the method: (§2)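 Agar twofold serial dilution MIC against clinical isolates. MIC was taken as the lowest concentration giving complete inhibition of bacterial growth after incubation at 35 °C for 18-24 h.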

Staphylococcus aureus [4] = assay: Antimicrobial activity against Staphylococcus aureus ATCC […] after 18-24 hrs by two-fold serial dilution method; summary of the method: as §1
Pseudomonas aeruginosa [5] = assay: Antimicrobial activity against Pseudomonas aeruginosa 10-12 after 18-24 hrs by two-fold serial dilution method; summary of the method: as §1
[6] = system: Staphylococcus epidermidis; assay: Antimicrobial activity against extended spectrum beta-lactamases-producing methicillin-sensitive Staphylococcus epidermidis 10-11 after 18-24 hrs by two-fold serial dilution method; summary of the method: as §1
Pseudomonas aeruginosa [7] = assay: Antimicrobial activity against extended spectrum beta-lactamases-producing Pseudomonas aeruginosa 10-9 after 18-24 hrs by two-fold serial dilution method; summary of the method: as §1
Enterococcus faecalis [8] = assay: Antimicrobial activity against Enterococcus faecalis 10-7 after 18-24 hrs by two-fold serial dilution method; summary of the method: as §1
Klebsiella pneumoniae [9] = assay: Antimicrobial activity against extended spectrum beta-lactamases-producing Klebsiella pneumoniae 10-2 after 18-24 hrs by two-fold serial dilution method; summary of the method: as §1
[10] = system: Staphylococcus epidermidis; assay: Antimicrobial activity against extended spectrum beta-lactamases-producing methicillin-sensitive Staphylococcus epidermidis 10-15 after 18-24 hrs by two-fold serial dilution method; summary of the method: as §1
Klebsiella pneumoniae [11] = assay: Antimicrobial activity against extended spectrum beta-lactamases-producing Klebsiella pneumoniae 10-1 after 18-24 hrs by two-fold serial dilution method; summary of the method: as §1
Pseudomonas aeruginosa [12] = assay: Antimicrobial activity against extended spectrum beta-lactamases-producing Pseudomonas aeruginosa 10-18 after 18-24 hrs by two-fold serial dilution method; summary of the method: as §1
Staphylococcus aureus [13] = assay: Antimicrobial activity against extended spectrum beta-lactamases-producing methicillin-resistant Staphylococcus aureus 10-11 after 18-24 hrs by two-fold serial dilution method; summary of the method: as §2
Staphylococcus aureus [14] = assay: Antimicrobial activity against extended spectrum beta-lactamases-producing methicillin-sensitive Staphylococcus aureus 10-14 after 18-24 hrs by two-fold serial dilution method; summary of the method: as §1
Enterococcus faecium [15] = assay: Antimicrobial activity against Enterococcus faecium 10-5 after 18-24 hrs by two-fold serial dilution method; summary of the method: as §1
Escherichia coli [16] = assay: Antimicrobial activity against extended spectrum beta-lactamases-producing Escherichia coli 10-2 after 18-24 hrs by two-fold serial dilution method; summary of the method: as §1
Streptococcus pneumoniae [17] = assay: Antimicrobial activity against extended spectrum beta-lactamases-producing Streptococcus pneumoniae 10-4 after 18-24 hrs by two-fold serial dilution method; summary of the method: as §1
Pseudomonas aeruginosa [18] = assay: Antimicrobial activity against extended spectrum beta-lactamases-producing Pseudomonas aeruginosa 10-5 after 18-24 hrs by two-fold serial dilution method; summary of the method: as §1
Escherichia coli [19] = assay: Antimicrobial activity against Escherichia coli 10-2 after 18-24 hrs by two-fold serial dilution method; summary of the method: as §1
Pseudomonas aeruginosa [20] = assay: Antimicrobial activity against extended spectrum beta-lactamases-producing Pseudomonas aeruginosa 10-15 after 18-24 hrs by two-fold serial dilution method; summary of the method: as §1
Escherichia coli [21] = assay: Antimicrobial activity against Escherichia coli ATCC 25922 after 18-24 hrs by two-fold serial dilution method; summary of the method: as §1
Escherichia coli [22] = assay: Antimicrobial activity against Escherichia coli 10-1 after 18-24 hrs by two-fold serial dilution method; summary of the method: as §1
Staphylococcus aureus [23] = assay: Antimicrobial activity against extended spectrum beta-lactamases-producing methicillin-resistant Staphylococcus aureus 10-15 after 18-24 hrs by two-fold serial dilution method; summary of the method: as §2
Klebsiella pneumoniae [24] = assay: Antimicrobial activity against Klebsiella pneumoniae 10-2 after 18-24 hrs by two-fold serial dilution method; summary of the method: as §1
Enterococcus faecium [25] = assay: Antimicrobial activity against Enterococcus faecium 10-9 after 18-24 hrs by two-fold serial dilution method; summary of the method: as §1
Escherichia coli [26] = assay: Antimicrobial activity against extended spectrum beta-lactamases-producing Escherichia coli 10-3 after 18-24 hrs by two-fold serial dilution method; summary of the method: as §1
Klebsiella pneumoniae [27] = assay: Antimicrobial activity against extended spectrum beta-lactamases-producing Klebsiella pneumoniae 10-3 after 18-24 hrs by two-fold serial dilution method; summary of the method: as §1
Streptococcus pneumoniae [28] = assay: Antimicrobial activity against extended spectrum beta-lactamases-producing Streptococcus pneumoniae 10-1 after 18-24 hrs by two-fold serial dilution method; summary of the method: as §1
Escherichia coli [29] = assay: Antimicrobial activity against Escherichia coli 10-3 after 18-24 hrs by two-fold serial dilution method; summary of the method: as §1
[30] = system: Staphylococcus epidermidis; assay: Antimicrobial activity against extended spectrum beta-lactamases-producing methicillin-resistant Staphylococcus epidermidis 10-10 after 18-24 hrs by two-fold serial dilution method; summary of the method: as §2
Enterococcus faecalis [31] = assay: Antimicrobial activity against Enterococcus faecalis 10-5 after 18-24 hrs by two-fold serial dilution method; summary of the method: as §1
Escherichia coli [32] = assay: Antimicrobial activity against extended spectrum beta-lactamases-producing Escherichia coli 10-4 after 18-24 hrs by two-fold serial dilution method; summary of the method: as §1
Pseudomonas aeruginosa [33] = assay: Antimicrobial activity against extended spectrum beta-lactamases-producing Pseudomonas aeruginosa 10-20 after 18-24 hrs by two-fold serial dilution method; summary of the method: as §1
Klebsiella pneumoniae [34] = assay: Antimicrobial activity against Klebsiella pneumoniae 10-4 after 18-24 hrs by two-fold serial dilution method; summary of the method: as §1
Klebsiella pneumoniae [35] = assay: Antimicrobial activity against Klebsiella pneumoniae 10-3 after 18-24 hrs by two-fold serial dilution method; summary of the method: as §1
[36] = system: Staphylococcus epidermidis; assay: Antimicrobial activity against extended spectrum beta-lactamases-producing methicillin-sensitive Staphylococcus epidermidis 10-13 after 18-24 hrs by two-fold serial dilution method; summary of the method: as §1

Compound	MIC (Staphylococcus aureus [1])	MIC (Enterococcus faecalis [2])	MIC [3]	MIC (Staphylococcus aureus [4])	MIC (Pseudomonas aeruginosa [5])	MIC [6]	MIC (Pseudomonas aeruginosa [7])	MIC (Enterococcus faecalis [8])	MIC (Klebsiella pneumoniae [9])	MIC [10]	MIC (Klebsiella pneumoniae [11])	MIC (Pseudomonas aeruginosa [12])	MIC (Staphylococcus aureus [13])	MIC (Staphylococcus aureus [14])	MIC (Enterococcus faecium [15])	MIC (Escherichia coli [16])	MIC (Streptococcus pneumoniae [17])	MIC (Pseudomonas aeruginosa [18])	MIC (Escherichia coli [19])	MIC (Pseudomonas aeruginosa [20])	further results
COc1cc(CO/N=C2\CN(c3nc4c(cc3F)c(=O)c(C(=O)O)cn4C3CC3)CC2CN)ccc1OC(F)F.CS(=O)(=O)O (racemic)	0.06 µg/mL	8 µg/mL	4 µg/mL	0.008 µg/mL	8 µg/mL	0.25 µg/mL	8 µg/mL	4 µg/mL	> 128 µg/mL	4 µg/mL	> 128 µg/mL	16 µg/mL	2 µg/mL	0.03 µg/mL	8 µg/mL	> 128 µg/mL	2 µg/mL	8 µg/mL	16 µg/mL	32 µg/mL	MIC (Escherichia coli [21]): 0.06 µg/mL; MIC (Escherichia coli [22]): > 128 µg/mL; MIC (Staphylococcus aureus [23]): 0.5 µg/mL; MIC (Klebsiella pneumoniae [24]): > 128 µg/mL; MIC (Enterococcus faecium [25]): 16 µg/mL; MIC (Escherichia coli [26]): > 128 µg/mL; MIC (Klebsiella pneumoniae [27]): > 128 µg/mL; MIC (Streptococcus pneumoniae [28]): 0.25 µg/mL; MIC (Escherichia coli [29]): 16 µg/mL; MIC [30]: 2 µg/mL; MIC (Enterococcus faecalis [31]): 2 µg/mL; MIC (Escherichia coli [32]): 8 µg/mL; MIC (Pseudomonas aeruginosa [33]): 8 µg/mL; MIC (Klebsiella pneumoniae [34]): > 128 µg/mL; MIC (Klebsiella pneumoniae [35]): 8 µg/mL; MIC [36]: 8 µg/mL
COc1cc(CO/N=C2\CN(c3nc4c(cc3F)c(=O)c(C(=O)O)cn4C3CC3)CC2CN)cc(Cl)c1OC.CS(=O)(=O)O (racemic)	0.015 µg/mL	4 µg/mL	0.25 µg/mL	< 0.008 µg/mL	16 µg/mL	2 µg/mL	16 µg/mL	2 µg/mL	> 128 µg/mL	4 µg/mL	> 128 µg/mL	16 µg/mL	4 µg/mL	0.015 µg/mL	8 µg/mL	> 128 µg/mL	0.03 µg/mL	16 µg/mL	16 µg/mL	32 µg/mL	MIC (Escherichia coli [21]): 0.015 µg/mL; MIC (Escherichia coli [22]): > 128 µg/mL; MIC (Staphylococcus aureus [23]): 0.25 µg/mL; MIC (Klebsiella pneumoniae [24]): 128 µg/mL; MIC (Enterococcus faecium [25]): 16 µg/mL; MIC (Escherichia coli [26]): > 128 µg/mL; MIC (Klebsiella pneumoniae [27]): > 128 µg/mL; MIC (Streptococcus pneumoniae [28]): 0.06 µg/mL; MIC (Escherichia coli [29]): 128 µg/mL; MIC [30]: 2 µg/mL; MIC (Enterococcus faecalis [31]): 0.25 µg/mL; MIC (Escherichia coli [32]): 16 µg/mL; MIC (Pseudomonas aeruginosa [33]): 8 µg/mL; MIC (Klebsiella pneumoniae [34]): > 128 µg/mL; MIC (Klebsiella pneumoniae [35]): 8 µg/mL; MIC [36]: 0.015 µg/mL
CS(=O)(=O)O.NCC1CN(c2nc3c(cc2F)c(=O)c(C(=O)O)cn3C2CC2)C/C1=N\OCc1cc2c(cc1[N+](=O)[O-])OCO2 (racemic)	0.25 µg/mL	32 µg/mL	1 µg/mL	0.008 µg/mL	8 µg/mL	0.25 µg/mL	4 µg/mL	8 µg/mL	> 128 µg/mL	2 µg/mL	> 128 µg/mL	4 µg/mL	4 µg/mL	0.25 µg/mL	16 µg/mL	> 128 µg/mL	2 µg/mL	8 µg/mL	8 µg/mL	8 µg/mL	MIC (Escherichia coli [21]): 0.008 µg/mL; MIC (Escherichia coli [22]): > 128 µg/mL; MIC (Staphylococcus aureus [23]): 2 µg/mL; MIC (Klebsiella pneumoniae [24]): > 128 µg/mL; MIC (Enterococcus faecium [25]): 8 µg/mL; MIC (Escherichia coli [26]): 32 µg/mL; MIC (Klebsiella pneumoniae [27]): > 128 µg/mL; MIC (Escherichia coli [29]): 32 µg/mL; MIC [30]: 2 µg/mL; MIC (Enterococcus faecalis [31]): 4 µg/mL; MIC (Escherichia coli [32]): 8 µg/mL; MIC (Pseudomonas aeruginosa [33]): 4 µg/mL; MIC (Klebsiella pneumoniae [34]): > 128 µg/mL; MIC (Klebsiella pneumoniae [35]): 8 µg/mL; MIC [36]: 8 µg/mL
